Assay results from different studies.
Each line is one published result; the experiments were not run side by side.
AGTR1: Type-1 angiotensin II receptor (AGTR1, Homo sapiens, UniProt P30556)
ADORA3: Adenosine receptor A3 (ADORA3, Homo sapiens, UniProt P0DMS8)
NPY1R: Neuropeptide Y receptor type 1 (NPY1R, Homo sapiens, UniProt P25929)
BRAF V600E: Serine/threonine-protein kinase B-raf (BRAF, Homo sapiens, UniProt P15056, V600E)
DRD2: D(2) dopamine receptor (DRD2, Homo sapiens, UniProt P14416)
PARP16: Protein mono-ADP-ribosyltransferase PARP16 (PARP16, Homo sapiens, UniProt Q8N5Y8)
Blk: Tyrosine-protein kinase Blk (Blk, Mus musculus, UniProt P16277)

SMILES	target	assay	setting	inhibition [%]
Oc1cccc(Nc2nc(-c3ccc(F)cc3F)cs2)c1	AGTR1	cell-free assay	10 µM	-7.2
C#CCN1CCCn2c1nc1c2c(=O)n(C)c(=O)n1C	ADORA3	ligand displacement, radioligand	10 µM, cell membranes	11
COc1cc(NC(C)=O)c(Cl)cc1C(=O)Nc1nccs1	AGTR1	cell-free assay	10 µM	4.8
CCCCCN1CCCn2c1nc1c2c(=O)n(C)c(=O)n1C	ADORA3	ligand displacement, radioligand	10 µM, cell membranes	21
O=C(c1ccc(F)cc1)N(Cc1ccccc1)C1CCCCC1	NPY1R	cell-free assay	10 µM	-9
C[C@@]1(c2cccc(Nc3ccc(C4CC4)nc3)c2Cl)CC(=O)N(C2CCOCC2)C(=N)N1	Beta-secretase 1 (BACE1, Homo sapiens, UniProt P56817)	enzyme activity, inhibitor, FRET	10 µM	52
NC(=S)NN=C(CS(=O)(=O)c1ccccc1)c1ccc(F)cc1	BRAF V600E	enzyme activity, inhibitor, ATP luminescence	10 µM	92
O=C(Nc1ccc(S(=O)(=O)N2CCC(Cl)CC2)cc1)c1ccc([N+](=O)[O-])o1	NPY1R	ligand displacement, radioligand	10 µM	7
CN(C)C1CCN(CC#Cc2nn(C3CCCC3)c3nc(NCc4ccccc4)ncc23)C1 (centres unmarked)	Ephrin type-B receptor 2 (EPHB2, Homo sapiens, UniProt P29323)	enzyme activity, inhibitor, FRET	10 µM	31
COc1ccc(-c2csc(NN=C(CS(=O)(=O)c3ccccc3)c3ccc(F)cc3)n2)cc1	BRAF V600E	enzyme activity, inhibitor, ATP luminescence	0.1 µM	51
CC/C(=N\NC(=O)NCc1cccc(O)c1)c1ccc(O)c(C)c1O	Epidermal growth factor receptor (EGFR, Homo sapiens, UniProt P00533, L858R/T790M)	enzyme activity, inhibitor	0.1 µM	0.1
CC(O)c1ccc(-c2ccc(CNCCc3c[nH]c4ccccc34)o2)cc1 (centres unmarked)	DRD2	enzyme activity, inhibitor	10 µM	36.8
[N-]=[N+]=N[C@@H](CC(=O)NO)Cc1ccc2ccccc2c1	Endoplasmic reticulum aminopeptidase 2 (ERAP2, Homo sapiens, UniProt Q6P179)	enzyme activity, inhibitor, fluorescence	300 µM	24
Cc1ccc(C(CS(=O)(=O)c2ccccc2)=NN=C2N=C(c3ccc(C)cc3)CS2)cc1	BRAF V600E	enzyme activity, inhibitor, ATP luminescence	10 µM	86
O=C1C2CCCN2C(=O)N1CCCCN1CCN(c2cccc(C(F)(F)F)c2)CC1 (centres unmarked)	DRD2	enzyme activity, inhibitor	10 µM	10
CCCCCCN1CCCn2c1nc1c2c(=O)n(C)c(=O)n1C	ADORA3	ligand displacement, radioligand	10 µM, cell membranes	39
Cc1ccc(C(CS(=O)(=O)c2ccccc2)=NNC2=NC(=O)C(=NNc3ccccc3)S2)cc1	BRAF V600E	enzyme activity, inhibitor, ATP luminescence	10 µM	89
O=C(c1ccc(Cl)cc1)N(Cc1ccccc1)C1CCCCC1	AGTR1	cell-free assay	10 µM	-0.9
CCCCN1CCCn2c1nc1c2c(=O)n(C)c(=O)n1C	ADORA3	ligand displacement, radioligand	10 µM, cell membranes	12
O=C(c1cccc(Cl)c1)N1CCN(CCNc2cc(=O)oc3ccccc23)CC1	DRD2	enzyme activity, inhibitor	10 µM	-1.9
Cc1ccc(C(CS(=O)(=O)c2ccccc2)=NNc2nc(C)c(N=Nc3ccccc3)s2)cc1	BRAF V600E	enzyme activity, inhibitor, ATP luminescence	10 µM	85
CCOc1ccc(N2C(=O)CC(NCCc3ccccc3Cl)C2=O)cc1 (centres unmarked)	DRD2	enzyme activity, inhibitor	10 µM	42.5
O=C1NCCCc2ccc(F)cc21	PARP16	enzyme activity, inhibitor	10 µM	74
C=CN1CCCn2c1nc1c2c(=O)n(C)c(=O)n1C	ADORA3	ligand displacement, radioligand	10 µM, cell membranes	11

SMILES	target	assay	setting	inhibition [%]
O=C(CCN1CCC(O)(c2ccc(F)cc2)C1)c1ccc2c(c1)OCCO2 (centres unmarked)	DRD2	enzyme activity, inhibitor	10 µM	41.3
CN(C(=O)N(C)C1C2CC3CC(C2)CC1C3)c1ccc(F)c(F)c1F (centres unmarked)	ephB (Mycobacterium tuberculosis, UniProt I6YC03)	enzyme activity, inhibitor	10 nM	< 1
Nc1ccc2c(c1)CCCn1nnnc1-2	PARP16	enzyme activity, inhibitor	10 µM	53
Cc1ccc(C(CS(=O)(=O)c2ccccc2)=NN=C2N=C(c3ccc(Br)cc3)CS2)cc1	BRAF V600E	enzyme activity, inhibitor, ATP luminescence	10 nM	43
O=C1CC(N2CCN(Cc3ccccc3)CC2)C(=O)N1c1ccc2c(c1)OCCO2 (centres unmarked)	DRD2	enzyme activity, inhibitor	10 µM	34.1
Cn1cnc(Br)c1C1=CN(c2ncnc3[nH]cnc23)CCS1	Serine/threonine-protein kinase Nek5 (NEK5, Homo sapiens, UniProt Q6P3R8)	enzyme activity, inhibitor, radiometric	2 µM	90.4
OC(CNCc1cccc(Oc2nnnn2-c2ccccc2)c1)c1ccccc1 (centres unmarked)	DRD2	enzyme activity, inhibitor	10 µM	35.6
CCCCn1c(=O)c2[nH]c(C34CC5CC(CC3C5)C4)nc2n(CCCO)c1=O	ADORA3	ligand displacement, radioligand	10 µM, cell membranes	39
Cc1ccc(C(CS(=O)(=O)c2ccccc2)=NNc2nc(C)c(N=Nc3cccc(C)c3)s2)cc1	BRAF V600E	enzyme activity, inhibitor, ATP luminescence	0.1 µM	63
CNCc1ccc(-c2cc(-c3nc(-c4ccc(S(=O)(=O)C(C)C)cc4)cnc3N)on2)cc1	Blk	enzyme activity, inhibitor	0.4 µM	2
CNC(=O)c1cc(Oc2ccc(NC(=O)Nc3ccc(Cl)c(C(F)(F)F)c3)cc2)ccn1	Blk	enzyme activity, inhibitor	0.3 µM	-25
O=C(CSc1nc2nccnc2c(=O)n1CCc1ccccc1)Nc1nccs1	Phosphatidylinositol 4-kinase type 2-alpha (PI4K2A, Homo sapiens, UniProt Q9BTU6)	enzyme activity, inhibitor	10 µM	9
C=CCN1CCCn2c1nc1c2c(=O)n(C)c(=O)n1C	ADORA3	ligand displacement, radioligand	10 µM, cell membranes	17
Cc1ccc(C(CS(=O)(=O)c2ccccc2)=NNC2=NC(=O)C(=NNc3ccc([N+](=O)[O-])cc3)S2)cc1	BRAF V600E	enzyme activity, inhibitor, ATP luminescence	0.1 µM	49
CC(=O)N[C@H]1CSSC[C@@H](C(=O)N[C@H](Cc2c[nH]c3ccccc23)C(N)=O)NC(=O)[C@@H](Cc2ccccc2)NC(=O)[C@H](CCCNC(=N)N)NC1=O	Melanocortin receptor 3 (MC3R, Homo sapiens, UniProt P41968)	ligand displacement, radioligand	10 µM, 40 min	35
Cc1ccc(Nc2nccc(N(C)c3ccc4c(C)n(C)nc4c3)n2)cc1S(N)(=O)=O	Dual specificity mitogen-activated protein kinase kinase 4 (Map2k4, Mus musculus, UniProt P47809)	enzyme activity, inhibitor	0.3 µM	11
CC(O)c1ccc(-c2ccc(CNCCc3ccc(S(N)(=O)=O)cc3)o2)cc1 (centres unmarked)	DRD2	enzyme activity, inhibitor	10 µM	22.1
CCN(CC)c1ccc(C2Nc3ccc(C(=O)c4ccccc4)cc3NC3=C2C(=O)CC(C)(C)C3)cc1 (centres unmarked)	5-hydroxytryptamine receptor 1E (HTR1E, Homo sapiens, UniProt P28566)	ligand displacement, radioligand	10 µM	5
CC(C)CC(C)N1CCCn2c1nc1c2c(=O)n(C)c(=O)n1C (centres unmarked)	ADORA3	ligand displacement, radioligand	10 µM, cell membranes	22
O=C1N=C(N2CCCCN2)S/C1=C\c1ccc(F)cc1O	NPY1R	ligand displacement, radioligand	10 µM	< 10
CC(=O)c1nn(CC(=O)N2C[C@H](F)C[C@H]2C(=O)Nc2cccc(Br)n2)c2ccc(-c3cnc(C)nc3)cc12	Neutrophil elastase (ELANE, Homo sapiens, UniProt P08246)	enzyme activity, inhibitor	10 µM	0.7
COc1cc2c(cc1OC)-c1nnnn1CCC2	PARP16	enzyme activity, inhibitor	10 µM	83
CCN(CC)CCNC(=O)c1c(C)[nH]c(/C=C2\C(=O)Nc3ccc(F)cc32)c1C	Blk	enzyme activity, inhibitor	0.3 µM	36
